Screens: PubChem, several laboratories
Sampled rows, rich in hits. Any-hit rate of the full collection: about 4.5%.
APP 5'UTR act: APP 5'UTR luciferase reporter activation | activation, % at 2 µM | 190,000 compounds, 1% hits | SH-SY5Y APP 5'UTR luciferase reporter, luminescence; zero percent = DMSO vehicle wells | AID 1276;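 active = activation above a set limit, based on mean plus 3 SD of controls, cut at about 140% in these data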
AHR act: activates the human aryl hydrocarbon receptor. AHR-responsive luciferase reporter cells, luminescence. activation, % at 5 µM. 320,000 compounds, 2.5% hits. AID 2796; in the data active = activation above about 47%;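 note: 0% = vehicle wells and 100% = reference agonist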
Target sequence (P35869 whole entry, looked up): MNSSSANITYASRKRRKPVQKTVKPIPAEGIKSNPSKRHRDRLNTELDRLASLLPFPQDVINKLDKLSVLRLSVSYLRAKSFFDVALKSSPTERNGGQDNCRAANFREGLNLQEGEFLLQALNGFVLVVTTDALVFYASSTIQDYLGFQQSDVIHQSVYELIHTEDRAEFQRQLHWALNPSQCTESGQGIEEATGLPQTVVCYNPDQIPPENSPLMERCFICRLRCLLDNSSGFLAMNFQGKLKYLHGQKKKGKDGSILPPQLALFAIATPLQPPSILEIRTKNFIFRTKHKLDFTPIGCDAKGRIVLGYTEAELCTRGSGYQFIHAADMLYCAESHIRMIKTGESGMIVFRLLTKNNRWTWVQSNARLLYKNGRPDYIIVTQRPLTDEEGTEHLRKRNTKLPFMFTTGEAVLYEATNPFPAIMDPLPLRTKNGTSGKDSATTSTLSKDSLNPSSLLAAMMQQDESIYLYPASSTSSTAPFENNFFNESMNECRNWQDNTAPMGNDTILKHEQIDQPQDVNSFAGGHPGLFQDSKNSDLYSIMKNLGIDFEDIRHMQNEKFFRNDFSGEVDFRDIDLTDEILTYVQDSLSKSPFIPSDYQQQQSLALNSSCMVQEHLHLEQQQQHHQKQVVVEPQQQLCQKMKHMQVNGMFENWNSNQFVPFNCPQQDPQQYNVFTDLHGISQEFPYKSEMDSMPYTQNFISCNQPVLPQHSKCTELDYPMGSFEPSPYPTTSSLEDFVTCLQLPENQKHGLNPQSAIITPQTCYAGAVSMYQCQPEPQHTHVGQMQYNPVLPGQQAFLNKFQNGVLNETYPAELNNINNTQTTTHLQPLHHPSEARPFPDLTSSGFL
PERK inhibitor: inhibitors of human PERK kinase; inhibition, % at 5.6 µM; CHO PERK-DD fusion, SEAP luminescence translation reporter; Q9NZJ5; 220,000 compounds, 0.17% hits;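 active = inhibition above the mean inhibition of all tested compounds plus 3 SD, set separately per screening campaign, cut at about 2.9% in these data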;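 note: PERK kinase domain activated by AP20187 dimerizer at 100 nM; 0% = DMSO with dimerizer and 100% = rapamycin at 8.4 µM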
STAT1 act: STAT1 signaling activation; activation (% of control), % at 5.5 µM; NIH 3T3 STAT1-luciferase reporter, IFN-gamma, luminescence; 100% = IFN-gamma alone, no compound; 200,000 compounds, 2.6% hits;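 active = activation above the screen-wide mean activation plus 3 SD, cut at about 130% in these data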;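 note: raw ratio to IFN-gamma control signal so 100% means no change and 0% no light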
Mdm2 ligase inh: inhibitors of human Mdm2 E3 ubiquitin ligase; cell-based MDM2 ubiquitination luciferase reporter, 2 h; 0 = plate control, 100 = twice control, blank-subtracted; Q00987; signal enhancement, % at 5 µM; 210,000 compounds, 0.11% hits;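 active = signal enhancement of 30% or more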;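 note: luminescence tracks abundance of the self-degrading MDM2-luciferase fusion protein; higher signal means inhibition of MDM2 E3 ligase activity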
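Buffer or medium: Cells held in DMEM | Assay system: Stable mammalian line carrying autodegrading MDM2–luciferase fusion reporter | Quantity: 2000 cells/well | Times: 4 h settle plus 2 h compound, 37 °C | Doses: One concentration, 5 µM, with 0.2% DMSO | Technique: Luminescence with SteadyLite reagent, 15 min at room temperature | Benchmarks: Plate controls and plate blanks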
NF-kB expr up: NF-kB expression increase, human neuronal cells; fold change at 12.5 µM; NF-kB reporter expression; stronger effect = higher value; 190,000 compounds, 1.6% hits; in the data active = fold change above about 3.3
AHR act confirm: confirmation of human aryl hydrocarbon receptor activators | activation, % at 9 µM | AID 2845 | 2,300 compounds, 87% hits | shares compounds with AHR act | human cells, AHR-responsive luciferase reporter, luminescence; in the data active = activation above about 49%;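 note: HepG2 hepatoma cells carrying a DRE-driven firefly luciferase reporter; 0% = vehicle wells and 100% = reference agonist wells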
PXR counter: activates human PXR in AHR activator counter-screen; shares compounds with AHR act; activation, % at 11.6 µM; AID 434939; 2,300 compounds, 88% hits; cell-based PXR reporter, luciferase luminescence; in the data active = activation above about 11%;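 note: human hepatoma DPX-2 cells expressing full-length human PXR; 0% = DMSO and 100% = reference agonist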
The depositor's hits bear a star.

What do the screens show for `O=C(Nc1cccc(-c2nc3ccccc3s2)c1)c1cc(=O)c2ccccc2o1`?
APP 5'UTR act: 26; AHR act: 12; PERK inhibitor: 1; STAT1 act: 109; Mdm2 ligase inh: -11; NF-kB expr up: 0.65

What do the screens show for `CN(C)S(=O)(=O)Oc1ccsc1C(=O)Nc1ccc(Cl)c(Cl)c1`?
APP 5'UTR act: -8; AHR act: 90*; PERK inhibitor: 0; STAT1 act: 97; Mdm2 ligase inh: 0; NF-kB expr up: 0.98; AHR act confirm: 122*; PXR counter: 35*

Results for C[C@H](NC(=O)[C@@H]1CSC2c3ccccc3C(=O)N21)C(=O)NCCc1ccccc1 (stereo partly specified) ?
AHR act: 124*; AHR act confirm: 107*; PXR counter: 59*

Results for CCOc1ccccc1NC(=O)c1cnc2n(c1=O)CCS2 ?
APP 5'UTR act: -9; AHR act: 88*; PERK inhibitor: 0; STAT1 act: 98; Mdm2 ligase inh: -3; NF-kB expr up: 0.98; AHR act confirm: 65*; PXR counter: 55*

What do the screens show for `COc1cc(C(=O)OC2CC3CCC2(C)C3(C)C)ccc1OC(C)=O` (stereo unspecified)?
APP 5'UTR act: 15; AHR act: 3; PERK inhibitor: 1; STAT1 act: 100; Mdm2 ligase inh: -5; NF-kB expr up: 1.4

What do the screens show for `Nc1nonc1C(=O)NCCNS(=O)(=O)c1ccc(Br)cc1`?
APP 5'UTR act: -4; AHR act: -1; PERK inhibitor: 0; STAT1 act: 105; Mdm2 ligase inh: -2; NF-kB expr up: 1.3

What do the screens show for `c1ccc(N2CCN(Cc3cnc(N4CCOCC4)s3)CC2)cc1`?
APP 5'UTR act: -13; AHR act: -3; PERK inhibitor: 1; STAT1 act: 104; Mdm2 ligase inh: -2; NF-kB expr up: 0.93

Results for COc1ccc(OC)c2nc(-c3ccc4c(c3)OCO4)ccc12 ?
AHR act: 117*; AHR act confirm: 125*; PXR counter: 46*

Results for Cn1cc(C(=O)N/N=C/c2ccc3c(c2)OCO3)c2ccccc21 ?
AHR act: -6; PERK inhibitor: -2; Mdm2 ligase inh: -7

How did CCc1nn(CC(=O)NCCCN2CCOCC2)c(=O)c2cc3cc(F)ccc3n12 do in these assays?
AHR act: 3

Results for Cn1c(=O)c2sccc2n2c(CCCC(=O)NC3CCN(Cc4ccccc4)CC3)nnc12 ?
AHR act: 0

What do the screens show for `Cc1ccc(-c2csc(-c3ccncc3)n2)cc1`?
APP 5'UTR act: 70; AHR act: 80*; PERK inhibitor: 0; STAT1 act: 144*; Mdm2 ligase inh: -7; NF-kB expr up: 2.6; AHR act confirm: 96*; PXR counter: 8

What do the screens show for `Cc1ccc(CSc2nnc(-c3cccc4ccccc34)o2)cc1`?
AHR act: 45

What do the screens show for `COCCN1Cc2c(sc(C)c2C)N(C(=O)c2ccccc2)C1`?
APP 5'UTR act: 52; AHR act: 82*; PERK inhibitor: 0; STAT1 act: 109; Mdm2 ligase inh: 3; NF-kB expr up: 2.5; AHR act confirm: 84*; PXR counter: 38*

Results for Cn1nc(C(=O)Nc2nc3ccccc3[nH]2)c2ccccc2c1=O ?
APP 5'UTR act: 23; AHR act: 98*; PERK inhibitor: 0; STAT1 act: 117; Mdm2 ligase inh: -15; NF-kB expr up: 0.62; AHR act confirm: 73*; PXR counter: 19*

What do the screens show for `Nc1c(C(=O)c2ccc(F)cc2)oc2ccccc12`?
APP 5'UTR act: 35; AHR act: 92*; PERK inhibitor: 0; STAT1 act: 122; Mdm2 ligase inh: -5; NF-kB expr up: 1.4; AHR act confirm: 156*; PXR counter: 16*

How did COc1ccc(C)cc1NC(=O)CCc1ccc(S(=O)(=O)N2CCOCC2)cc1 do in these assays?
AHR act: 6

How did C/C(=C1/C(=O)N(c2ccc([N+](=O)[O-])cc2)N=C1c1ccccc1)N(C)C do in these assays?
APP 5'UTR act: 3; AHR act: 87*; PERK inhibitor: 0; STAT1 act: 108; Mdm2 ligase inh: -17; NF-kB expr up: 0.97; AHR act confirm: 37; PXR counter: 29*

What do the screens show for `O=C(CSc1nc2ccccc2[nH]1)c1ccccc1F`?
AHR act: -1

How did CC(=O)c1c(C)[nH]c(C(=O)Nc2ccc(F)cc2F)c1C do in these assays?
AHR act: 98*; AHR act confirm: 131*; PXR counter: 38*

Results for CCn1c(SCC(=O)NCc2ccco2)nc2ccccc2c1=O ?
APP 5'UTR act: -11; AHR act: 5; PERK inhibitor: 0; STAT1 act: 95; Mdm2 ligase inh: -11; NF-kB expr up: 1.1

What do the screens show for `COCCN(C(=O)Nc1ccccc1OC)c1nc2ccccc2s1`?
AHR act: 8

What do the screens show for `Cc1ccc2nc(-c3cccc(S(=O)(=O)N4CCCC4)c3)cn2c1`?
AHR act: 21

Results for O=C(Nc1nnc(S(=O)(=O)N2CCN(c3ccc(F)cc3)CC2)s1)c1ccccc1 ?
AHR act: -2

How did O=C(Nc1ccccc1C(=O)N/N=C/c1ccco1)c1ccc(Cl)cc1 do in these assays?
APP 5'UTR act: -14; AHR act: 87*; PERK inhibitor: 0; STAT1 act: 96; Mdm2 ligase inh: -10; NF-kB expr up: 0.92; AHR act confirm: 94*; PXR counter: 30*

Results for CCOc1cc2nc(-c3ccc(OC)c(OC)c3)nc(NCCCN3CCOCC3)c2cc1OC ?
APP 5'UTR act: 2; AHR act: 101*; PERK inhibitor: -3; STAT1 act: 102; Mdm2 ligase inh: -7; NF-kB expr up: 0.62; AHR act confirm: 120*; PXR counter: 17*

How did CC(=O)NC(CC(=O)Nc1nc(C)cs1)c1ccccc1 (stereo unspecified) do in these assays?
APP 5'UTR act: 19; AHR act: -1; PERK inhibitor: 0; STAT1 act: 96; Mdm2 ligase inh: -5; NF-kB expr up: 1.9

What do the screens show for `Oc1c(C(c2ccccc2)N2CCc3ccccc3C2)sc2ncnn12` (stereo unspecified)?
APP 5'UTR act: 2; AHR act: 89*; PERK inhibitor: 0; STAT1 act: 99; Mdm2 ligase inh: -14; NF-kB expr up: 0.9; AHR act confirm: 86*; PXR counter: 40*

Results for N#Cc1ccccc1NC(=O)c1ccccc1OCC(=O)NCc1ccco1 ?
AHR act: 117*; PERK inhibitor: -1; STAT1 act: 91; Mdm2 ligase inh: 5; NF-kB expr up: 0.96; AHR act confirm: 109*; PXR counter: 47*

What do the screens show for `C=CCn1c(C)cc(C(=O)CSc2nc3ccccc3[nH]2)c1C`?
APP 5'UTR act: 122; AHR act: -9; PERK inhibitor: 0; STAT1 act: 73; Mdm2 ligase inh: -17; NF-kB expr up: 0.74
